Measured values from ChEMBL document CHEMBL5696442, “Discovery of type II inhibitors of TGFβ-activated kinase 1 (TAK1) and mitogen-activated protein kinase kinase kinase kinase 2 (MAP4K2)” (J Med Chem, 2015).

Columns and labels:
[1] = target: Mitogen-activated protein kinase 10 (Homo sapiens, UniProt P53779); assay: Inhibition of JNK3 Lys2 labeling site in human Huh-7 cell lysate at 1 uM by KiNativ Profiling analysis relative to control; format: subcellular
[2] = target: Tyrosine-protein kinase Fer (Homo sapiens, UniProt P16591); assay: Inhibition of FER Lys1 labeling site in human A-375 cells at 0.5 uM by KiNativ Profiling analysis relative to control; format: cell-based
Tyrosine-protein kinase Fer, sequence (P16591 whole entry, looked up): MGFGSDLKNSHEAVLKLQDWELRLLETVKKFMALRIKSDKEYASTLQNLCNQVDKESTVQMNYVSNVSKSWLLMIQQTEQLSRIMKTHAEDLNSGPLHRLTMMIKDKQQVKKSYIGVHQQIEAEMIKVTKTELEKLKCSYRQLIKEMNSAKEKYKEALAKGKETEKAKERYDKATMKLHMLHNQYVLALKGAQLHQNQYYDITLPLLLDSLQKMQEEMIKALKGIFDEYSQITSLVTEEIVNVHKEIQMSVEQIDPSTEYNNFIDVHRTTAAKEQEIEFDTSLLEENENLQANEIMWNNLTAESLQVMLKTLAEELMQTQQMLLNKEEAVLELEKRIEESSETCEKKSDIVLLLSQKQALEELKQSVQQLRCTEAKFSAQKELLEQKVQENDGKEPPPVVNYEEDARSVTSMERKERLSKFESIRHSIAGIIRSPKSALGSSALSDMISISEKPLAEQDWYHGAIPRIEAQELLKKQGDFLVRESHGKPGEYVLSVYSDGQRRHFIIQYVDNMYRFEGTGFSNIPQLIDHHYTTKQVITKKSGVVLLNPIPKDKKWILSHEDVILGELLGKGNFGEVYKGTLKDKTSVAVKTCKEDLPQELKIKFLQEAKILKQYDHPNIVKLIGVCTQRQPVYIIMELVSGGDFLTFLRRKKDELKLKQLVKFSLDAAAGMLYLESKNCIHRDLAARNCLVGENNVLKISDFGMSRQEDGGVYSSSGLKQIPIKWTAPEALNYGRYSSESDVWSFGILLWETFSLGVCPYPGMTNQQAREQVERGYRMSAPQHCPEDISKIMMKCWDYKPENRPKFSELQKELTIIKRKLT

[3] = target: Calcium/calmodulin-dependent protein kinase type 1 (Homo sapiens) (UniProt Q14012); assay: Inhibition of CaMK1alpha Lys1 labeling site harbouring LVAIKCIAK in human A-375 cells at 5 uM by KiNativ Profiling analysis relative to control; format: cell-based
Calcium/calmodulin-dependent protein kinase type 1 (Homo sapiens), sequence (Q14012 whole entry, looked up): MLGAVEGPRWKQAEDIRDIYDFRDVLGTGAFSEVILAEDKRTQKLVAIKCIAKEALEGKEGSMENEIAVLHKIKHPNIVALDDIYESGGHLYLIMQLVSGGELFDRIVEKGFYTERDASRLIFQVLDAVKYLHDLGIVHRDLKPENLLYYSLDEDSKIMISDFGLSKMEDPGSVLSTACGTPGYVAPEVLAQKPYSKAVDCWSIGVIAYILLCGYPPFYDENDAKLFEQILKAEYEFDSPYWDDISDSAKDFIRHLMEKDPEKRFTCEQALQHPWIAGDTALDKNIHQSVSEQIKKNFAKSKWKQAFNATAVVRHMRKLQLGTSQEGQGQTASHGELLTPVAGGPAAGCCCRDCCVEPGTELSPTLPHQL
Procedure, shortened: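 Intact A375 melanoma cells were treated with compound at 5 or 0.5 μM, then lysed. Lysate kinases were labeled with a lysine-reactive ATP or ADP-biotin probe (KiNativ). Inhibition is read as protection of each kinase labeling site from probe labeling.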

[4] = target: Serine/threonine-protein kinase Nek6 (Homo sapiens) (UniProt Q9HC98); assay: Inhibition of NEK6 Lys2 labeling site in human A-375 cells at 5 uM by KiNativ Profiling analysis relative to control; format: cell-based
Serine/threonine-protein kinase Nek6 (Homo sapiens), sequence (Q9HC98 whole entry): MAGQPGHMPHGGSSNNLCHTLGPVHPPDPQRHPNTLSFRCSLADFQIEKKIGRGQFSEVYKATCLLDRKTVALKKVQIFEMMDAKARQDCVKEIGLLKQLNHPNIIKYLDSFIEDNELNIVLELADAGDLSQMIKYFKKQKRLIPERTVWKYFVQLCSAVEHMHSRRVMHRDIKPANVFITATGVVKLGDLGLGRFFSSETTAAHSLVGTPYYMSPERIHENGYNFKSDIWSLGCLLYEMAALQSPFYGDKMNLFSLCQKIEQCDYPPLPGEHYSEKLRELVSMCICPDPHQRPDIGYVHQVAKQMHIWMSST

[5] = target: Serine/threonine-protein kinase WNK4 (Homo sapiens) (UniProt Q96J92); assay: Inhibition of Wnk4 ACT labeling site in human A-375 cells at 5 uM by KiNativ Profiling analysis relative to control; format: cell-based
[6] = target: Cyclin-dependent kinase 16 (Homo sapiens) (UniProt Q00536); assay: Inhibition of PCTAIRE1 Lys1 labeling site in human A-375 cells at 0.5 uM by KiNativ Profiling analysis relative to control; format: cell-based
Cyclin-dependent kinase 16 (Homo sapiens), sequence (Q00536 whole entry): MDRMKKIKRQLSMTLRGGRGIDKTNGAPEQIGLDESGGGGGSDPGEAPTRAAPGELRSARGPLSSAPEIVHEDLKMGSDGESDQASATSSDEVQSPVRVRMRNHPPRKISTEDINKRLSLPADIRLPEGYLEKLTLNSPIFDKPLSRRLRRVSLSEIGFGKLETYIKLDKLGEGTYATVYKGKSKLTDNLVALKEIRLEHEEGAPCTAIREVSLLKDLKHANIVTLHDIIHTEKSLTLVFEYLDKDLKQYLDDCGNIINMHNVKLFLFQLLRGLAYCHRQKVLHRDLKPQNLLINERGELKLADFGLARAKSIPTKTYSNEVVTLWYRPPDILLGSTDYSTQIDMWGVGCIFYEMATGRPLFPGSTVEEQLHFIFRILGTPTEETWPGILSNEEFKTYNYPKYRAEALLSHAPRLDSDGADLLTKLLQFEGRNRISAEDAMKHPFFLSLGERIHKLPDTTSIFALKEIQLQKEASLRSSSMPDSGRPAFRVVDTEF

[7] = target: Cyclin-dependent kinase 11B (Homo sapiens) (UniProt P21127); assay: Inhibition of PITSLRE Lys2 labeling site in human A-375 cells at 0.5 uM by KiNativ Profiling analysis relative to control; format: cell-based
Cyclin-dependent kinase 11B (Homo sapiens), sequence (P21127 whole entry): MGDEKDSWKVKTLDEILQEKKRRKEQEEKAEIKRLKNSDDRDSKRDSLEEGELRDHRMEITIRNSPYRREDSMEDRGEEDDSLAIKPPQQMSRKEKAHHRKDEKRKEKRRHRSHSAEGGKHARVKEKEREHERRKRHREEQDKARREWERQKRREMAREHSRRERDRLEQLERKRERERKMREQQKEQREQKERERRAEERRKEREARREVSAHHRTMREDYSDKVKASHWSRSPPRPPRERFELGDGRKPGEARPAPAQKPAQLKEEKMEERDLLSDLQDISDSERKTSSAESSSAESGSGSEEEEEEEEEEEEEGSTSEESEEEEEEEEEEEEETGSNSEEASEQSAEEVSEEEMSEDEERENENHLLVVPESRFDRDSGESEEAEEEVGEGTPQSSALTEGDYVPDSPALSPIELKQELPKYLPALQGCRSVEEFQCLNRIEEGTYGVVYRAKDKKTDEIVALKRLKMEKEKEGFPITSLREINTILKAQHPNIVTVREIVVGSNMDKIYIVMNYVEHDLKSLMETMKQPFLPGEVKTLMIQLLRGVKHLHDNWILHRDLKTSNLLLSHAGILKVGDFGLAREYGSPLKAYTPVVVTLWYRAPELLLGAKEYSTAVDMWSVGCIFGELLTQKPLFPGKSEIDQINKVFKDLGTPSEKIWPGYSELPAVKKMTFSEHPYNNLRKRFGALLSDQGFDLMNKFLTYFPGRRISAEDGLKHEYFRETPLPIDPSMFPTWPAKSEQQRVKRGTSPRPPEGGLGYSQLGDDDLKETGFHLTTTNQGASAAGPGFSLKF

[8] = target: Aurora kinase B (Homo sapiens) (UniProt Q96GD4); assay: Inhibition of AurB ATP Loop labeling site in human A-375 cells at 0.05 uM by KiNativ Profiling analysis relative to control; format: cell-based
Aurora kinase B (Homo sapiens), sequence (Q96GD4 whole entry): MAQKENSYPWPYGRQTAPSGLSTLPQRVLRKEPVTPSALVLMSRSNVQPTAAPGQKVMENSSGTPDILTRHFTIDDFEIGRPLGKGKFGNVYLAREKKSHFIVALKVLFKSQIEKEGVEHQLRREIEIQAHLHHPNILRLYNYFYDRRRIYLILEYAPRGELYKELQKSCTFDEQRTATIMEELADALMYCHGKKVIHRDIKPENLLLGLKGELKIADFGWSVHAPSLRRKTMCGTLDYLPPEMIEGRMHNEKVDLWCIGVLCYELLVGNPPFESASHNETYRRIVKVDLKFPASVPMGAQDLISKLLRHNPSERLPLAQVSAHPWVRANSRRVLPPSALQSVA

[9] = target: T1, Ephrin type-B receptor 2 (Homo sapiens) (UniProt P29323); assay: Inhibition of EphB2 ACT labeling site in human A-375 cells at 0.05 uM by KiNativ Profiling analysis relative to control; format: cell-based
T1 sequence (whole entry): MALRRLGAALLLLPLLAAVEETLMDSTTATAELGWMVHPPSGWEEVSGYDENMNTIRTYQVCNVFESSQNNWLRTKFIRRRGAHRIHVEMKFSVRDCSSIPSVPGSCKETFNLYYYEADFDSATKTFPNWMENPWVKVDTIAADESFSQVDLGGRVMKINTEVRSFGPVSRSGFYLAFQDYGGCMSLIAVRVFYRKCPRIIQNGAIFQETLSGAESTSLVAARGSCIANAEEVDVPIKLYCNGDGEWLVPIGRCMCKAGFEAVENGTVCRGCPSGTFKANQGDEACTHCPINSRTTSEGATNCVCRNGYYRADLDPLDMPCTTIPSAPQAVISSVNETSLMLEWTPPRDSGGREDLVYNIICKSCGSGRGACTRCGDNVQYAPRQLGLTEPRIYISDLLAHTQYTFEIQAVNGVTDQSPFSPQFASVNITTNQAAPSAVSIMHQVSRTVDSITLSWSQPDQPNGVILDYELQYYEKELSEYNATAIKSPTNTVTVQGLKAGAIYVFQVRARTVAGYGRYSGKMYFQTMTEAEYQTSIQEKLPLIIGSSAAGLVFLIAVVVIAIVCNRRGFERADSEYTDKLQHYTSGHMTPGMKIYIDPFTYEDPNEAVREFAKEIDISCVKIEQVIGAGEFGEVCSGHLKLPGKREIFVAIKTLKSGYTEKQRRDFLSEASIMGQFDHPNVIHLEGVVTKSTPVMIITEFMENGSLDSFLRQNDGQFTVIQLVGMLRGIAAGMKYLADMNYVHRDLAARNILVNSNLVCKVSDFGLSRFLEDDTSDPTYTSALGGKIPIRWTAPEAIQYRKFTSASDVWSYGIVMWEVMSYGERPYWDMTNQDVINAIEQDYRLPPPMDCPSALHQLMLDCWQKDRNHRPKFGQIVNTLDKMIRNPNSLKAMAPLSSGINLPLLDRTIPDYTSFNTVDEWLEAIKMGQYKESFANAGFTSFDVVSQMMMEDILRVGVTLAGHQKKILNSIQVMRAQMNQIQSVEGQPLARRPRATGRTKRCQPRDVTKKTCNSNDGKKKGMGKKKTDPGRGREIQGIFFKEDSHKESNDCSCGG

[10] = target: Serine/threonine-protein kinase Nek7 (Homo sapiens) (UniProt Q8TDX7); assay: Inhibition of NEK7 Lys2 labeling site in human A-375 cells at 0.05 uM by KiNativ Profiling analysis relative to control; format: cell-based
Serine/threonine-protein kinase Nek7 (Homo sapiens), sequence (Q8TDX7 whole entry, looked up): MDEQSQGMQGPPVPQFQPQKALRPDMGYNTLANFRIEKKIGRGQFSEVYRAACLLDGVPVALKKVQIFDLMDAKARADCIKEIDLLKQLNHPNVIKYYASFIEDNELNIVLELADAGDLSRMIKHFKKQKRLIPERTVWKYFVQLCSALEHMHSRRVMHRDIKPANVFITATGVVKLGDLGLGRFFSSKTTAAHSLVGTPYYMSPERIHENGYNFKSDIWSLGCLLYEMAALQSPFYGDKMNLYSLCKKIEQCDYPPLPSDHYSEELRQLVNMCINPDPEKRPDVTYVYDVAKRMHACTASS

[11] = target: T2, Mitogen-activated protein kinase kinase kinase 7 (Homo sapiens) (UniProt O43318); assay: Inhibition of TAK1 Lys2 labeling site in human A-375 cells at 0.05 uM by KiNativ Profiling analysis relative to control; format: cell-based
T2 sequence (whole entry): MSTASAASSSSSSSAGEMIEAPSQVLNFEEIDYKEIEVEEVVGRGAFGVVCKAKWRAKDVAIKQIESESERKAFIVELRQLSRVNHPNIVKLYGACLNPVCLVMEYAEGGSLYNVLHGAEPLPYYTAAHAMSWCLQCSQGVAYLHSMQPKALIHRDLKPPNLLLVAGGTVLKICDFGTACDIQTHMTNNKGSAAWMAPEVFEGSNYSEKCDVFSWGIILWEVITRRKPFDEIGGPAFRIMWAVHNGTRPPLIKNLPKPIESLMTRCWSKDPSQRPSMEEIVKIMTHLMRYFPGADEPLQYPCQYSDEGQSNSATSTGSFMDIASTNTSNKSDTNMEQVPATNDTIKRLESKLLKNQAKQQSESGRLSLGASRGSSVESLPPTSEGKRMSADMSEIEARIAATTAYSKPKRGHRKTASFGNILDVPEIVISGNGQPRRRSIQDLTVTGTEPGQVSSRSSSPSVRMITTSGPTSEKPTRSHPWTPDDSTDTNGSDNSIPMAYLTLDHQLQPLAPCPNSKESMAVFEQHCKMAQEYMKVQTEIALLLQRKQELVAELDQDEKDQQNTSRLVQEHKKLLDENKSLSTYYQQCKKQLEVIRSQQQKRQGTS

[12] = target: 3-phosphoinositide-dependent protein kinase 1 (Homo sapiens) (UniProt O15530); assay: Inhibition of PDK1 Protein Kinase Domain in human A-375 cells at 5 uM by KiNativ Profiling analysis relative to control
3-phosphoinositide-dependent protein kinase 1 (Homo sapiens), sequence (O15530 whole entry, looked up, the tested form may be a part): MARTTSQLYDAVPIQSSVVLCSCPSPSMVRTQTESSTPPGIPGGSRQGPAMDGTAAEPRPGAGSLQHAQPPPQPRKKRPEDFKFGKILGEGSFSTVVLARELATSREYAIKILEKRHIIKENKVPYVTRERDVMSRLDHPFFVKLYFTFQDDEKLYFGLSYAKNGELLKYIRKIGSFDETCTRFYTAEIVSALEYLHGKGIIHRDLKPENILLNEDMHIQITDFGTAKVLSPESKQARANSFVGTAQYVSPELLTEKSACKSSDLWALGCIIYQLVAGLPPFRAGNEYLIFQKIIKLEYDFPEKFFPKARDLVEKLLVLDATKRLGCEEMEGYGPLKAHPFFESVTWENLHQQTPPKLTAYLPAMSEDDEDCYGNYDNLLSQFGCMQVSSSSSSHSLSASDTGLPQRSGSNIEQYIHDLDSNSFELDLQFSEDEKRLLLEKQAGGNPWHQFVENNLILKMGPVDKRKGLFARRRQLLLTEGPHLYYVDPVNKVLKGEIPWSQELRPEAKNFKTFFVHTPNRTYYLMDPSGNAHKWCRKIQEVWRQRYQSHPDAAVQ

Mitogen-activated protein kinase 10, sequence (P53779 whole entry): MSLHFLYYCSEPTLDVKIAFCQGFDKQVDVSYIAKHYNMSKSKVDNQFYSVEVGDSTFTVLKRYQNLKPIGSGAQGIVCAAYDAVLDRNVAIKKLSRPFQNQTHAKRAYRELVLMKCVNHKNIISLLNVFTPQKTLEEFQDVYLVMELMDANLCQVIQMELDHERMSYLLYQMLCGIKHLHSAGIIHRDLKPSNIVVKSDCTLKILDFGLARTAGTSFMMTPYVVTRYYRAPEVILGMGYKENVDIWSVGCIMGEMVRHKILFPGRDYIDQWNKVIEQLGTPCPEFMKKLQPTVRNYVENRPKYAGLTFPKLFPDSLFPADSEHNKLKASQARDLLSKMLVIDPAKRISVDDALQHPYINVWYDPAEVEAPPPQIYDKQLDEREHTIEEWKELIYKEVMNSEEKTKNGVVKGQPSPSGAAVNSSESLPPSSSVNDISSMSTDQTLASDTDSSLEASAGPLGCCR

SMILES | inhibition [1] [%] | inhibition [2] [%] | inhibition [3] [%] | inhibition [4] [%] | inhibition [5] [%] | inhibition [6] [%] | inhibition [7] [%] | inhibition [8] [%] | inhibition [9] [%] | inhibition [10] [%] | inhibition [11] [%] | inhibition [12] [%]
CNc1cc(Oc2cc(C(=O)Nc3cc(-n4cnc(C)c4)cc(C(F)(F)F)c3)ccc2C)ncn1 | 18.4 | – | – | – | – | – | – | – | – | – | – | –
CNc1cc(Oc2cc(C(=O)Nc3cc(N4CCN(C)CC4)cc(C(F)(F)F)c3)ccc2C)ncn1 | 7 | – | – | – | – | – | – | – | – | – | – | –
CCN1CCN(Cc2ccc(NC(=O)c3ccc(C)c(Oc4ccnc5[nH]ccc45)c3)cc2C(F)(F)F)CC1 | – | 87 | 91.8 | 6.4 | 14.4 | 47.7 | -2.7 | 32.5 | 5 | 10.6 | 88.7 | 9
CCN1CCN(Cc2ccc(NC(=O)c3ccc(C)c(/C=C/c4cnc5[nH]ccc5c4OC)c3)cc2C(F)(F)F)CC1 | – | 30 | 31.9 | 3.1 | -4.5 | 30.2 | -0.4 | 14.1 | 36.9 | 5.8 | 71.8 | 15.8
